{
  "source": "paper PMC9291915",
  "about": "(British Journal of Clinical Pharmacology, 2021)",
  "key": {"P-gp": {"target": "P-gp (Homo sapiens, UniProt P08183)", "sequence (P08183 whole entry)": "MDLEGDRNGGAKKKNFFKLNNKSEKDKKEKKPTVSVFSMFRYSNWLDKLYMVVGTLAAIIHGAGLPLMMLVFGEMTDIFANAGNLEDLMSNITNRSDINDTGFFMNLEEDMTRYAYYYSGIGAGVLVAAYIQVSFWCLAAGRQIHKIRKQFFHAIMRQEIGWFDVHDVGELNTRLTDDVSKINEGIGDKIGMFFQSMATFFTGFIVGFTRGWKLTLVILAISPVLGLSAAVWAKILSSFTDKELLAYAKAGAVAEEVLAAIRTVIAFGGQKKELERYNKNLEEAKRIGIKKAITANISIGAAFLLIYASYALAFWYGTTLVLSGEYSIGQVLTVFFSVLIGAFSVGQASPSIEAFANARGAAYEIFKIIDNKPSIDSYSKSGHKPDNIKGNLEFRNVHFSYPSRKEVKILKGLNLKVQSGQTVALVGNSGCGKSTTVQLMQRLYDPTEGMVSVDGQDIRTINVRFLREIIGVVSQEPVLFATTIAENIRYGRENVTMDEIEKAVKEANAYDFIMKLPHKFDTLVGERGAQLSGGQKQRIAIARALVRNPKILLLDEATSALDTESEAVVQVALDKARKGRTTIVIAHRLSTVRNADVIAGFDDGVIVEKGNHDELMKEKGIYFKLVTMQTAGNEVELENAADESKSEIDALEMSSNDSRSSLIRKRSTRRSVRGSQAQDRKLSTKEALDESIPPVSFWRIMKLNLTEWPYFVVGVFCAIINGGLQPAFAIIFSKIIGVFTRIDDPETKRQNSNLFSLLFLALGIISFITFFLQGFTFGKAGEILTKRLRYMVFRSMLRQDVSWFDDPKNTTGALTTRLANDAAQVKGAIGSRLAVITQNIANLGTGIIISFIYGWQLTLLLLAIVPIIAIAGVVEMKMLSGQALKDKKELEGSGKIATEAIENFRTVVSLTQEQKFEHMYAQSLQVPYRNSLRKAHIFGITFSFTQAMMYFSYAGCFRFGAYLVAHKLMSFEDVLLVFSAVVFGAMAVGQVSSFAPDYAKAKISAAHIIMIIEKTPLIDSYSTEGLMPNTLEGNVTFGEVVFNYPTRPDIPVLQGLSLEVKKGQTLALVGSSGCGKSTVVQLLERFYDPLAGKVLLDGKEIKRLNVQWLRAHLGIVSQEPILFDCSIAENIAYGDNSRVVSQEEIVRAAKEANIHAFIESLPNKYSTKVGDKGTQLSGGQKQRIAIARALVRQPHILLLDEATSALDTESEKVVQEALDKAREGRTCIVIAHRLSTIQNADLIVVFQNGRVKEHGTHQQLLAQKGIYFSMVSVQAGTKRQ", "format": "in vitro ADME", "outline": "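Bidirectional transport of loperamide was measured in a cell test system without and with a concentration range of the test compound; cyclosporin A was the control inhibitor. Papp = (dQ/dt)/(A×C0). Per replicate, A→B Papp was subtracted from B→A Papp to give net secretory flux. This was expressed as % of mean vehicle-control activity and fitted for IC50. Ki = IC50/(1+[S]×fu/Km), using loperamide Km 36.2.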"}, "CYP1A2": {"target": "T1, CYP1A2 (Homo sapiens, UniProt P05177)", "T1 sequence (P05177 1-516)": "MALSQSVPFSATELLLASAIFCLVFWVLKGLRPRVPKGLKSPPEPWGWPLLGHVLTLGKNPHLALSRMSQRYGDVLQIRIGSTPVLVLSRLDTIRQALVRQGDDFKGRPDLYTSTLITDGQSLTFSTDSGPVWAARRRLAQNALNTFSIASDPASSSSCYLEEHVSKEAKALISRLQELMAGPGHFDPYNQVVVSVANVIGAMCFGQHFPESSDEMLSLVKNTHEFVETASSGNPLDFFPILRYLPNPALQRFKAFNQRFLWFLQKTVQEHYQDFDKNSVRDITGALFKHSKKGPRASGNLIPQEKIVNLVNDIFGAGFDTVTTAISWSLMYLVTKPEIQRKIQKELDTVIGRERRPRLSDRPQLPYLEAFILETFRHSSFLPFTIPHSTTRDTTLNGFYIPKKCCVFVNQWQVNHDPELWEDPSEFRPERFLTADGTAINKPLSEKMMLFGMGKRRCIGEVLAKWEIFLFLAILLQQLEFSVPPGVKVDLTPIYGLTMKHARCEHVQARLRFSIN", "experiment": "Cytochrome P450 inhibition", "format": "in vitro ADME", "details": "substrate phenacetin; any pre-incubation condition", "outline": "(§1)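 Human liver microsomes (0.25 mg/mL final) were pre-incubated with the test compound at six concentrations (40 to 10 000, in water) for 30 min without or with NADPH, or with 0 min pre-incubation. Probe substrate and NADPH (1 mM) were then added (final DMSO 0.05%) and incubated 5 min at 37 °C. Isoform-specific time-dependent inhibitors served as positive controls. IC50 per condition was derived from the decrease in metabolite formation versus vehicle control.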"}, "[1]": {"details": "cited from earlier work"}, "CYP2B6": {"target": "T2, CYP2B6 (Homo sapiens, UniProt P20813)", "T2 sequence (P20813 1-491)": "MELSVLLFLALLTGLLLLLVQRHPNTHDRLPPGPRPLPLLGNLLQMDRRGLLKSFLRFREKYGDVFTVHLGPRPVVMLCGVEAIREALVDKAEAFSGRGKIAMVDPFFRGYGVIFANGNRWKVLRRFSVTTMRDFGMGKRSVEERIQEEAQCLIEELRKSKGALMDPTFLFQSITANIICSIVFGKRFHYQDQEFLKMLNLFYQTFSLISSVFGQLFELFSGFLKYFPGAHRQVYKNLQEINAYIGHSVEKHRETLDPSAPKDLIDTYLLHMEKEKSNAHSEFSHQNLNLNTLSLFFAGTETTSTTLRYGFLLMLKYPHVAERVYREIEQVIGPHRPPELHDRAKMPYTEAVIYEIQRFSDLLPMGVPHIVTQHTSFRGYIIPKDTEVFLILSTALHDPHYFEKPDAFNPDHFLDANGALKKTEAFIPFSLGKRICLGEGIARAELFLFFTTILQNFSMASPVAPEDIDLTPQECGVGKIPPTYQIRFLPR", "experiment": "Cytochrome P450 inhibition", "format": "in vitro ADME", "details": "substrate bupropion; any pre-incubation condition", "outline": "as §1"}, "CYP2C9": {"target": "CYP2C9 (Homo sapiens, UniProt P11712)", "sequence (P11712 whole entry)": "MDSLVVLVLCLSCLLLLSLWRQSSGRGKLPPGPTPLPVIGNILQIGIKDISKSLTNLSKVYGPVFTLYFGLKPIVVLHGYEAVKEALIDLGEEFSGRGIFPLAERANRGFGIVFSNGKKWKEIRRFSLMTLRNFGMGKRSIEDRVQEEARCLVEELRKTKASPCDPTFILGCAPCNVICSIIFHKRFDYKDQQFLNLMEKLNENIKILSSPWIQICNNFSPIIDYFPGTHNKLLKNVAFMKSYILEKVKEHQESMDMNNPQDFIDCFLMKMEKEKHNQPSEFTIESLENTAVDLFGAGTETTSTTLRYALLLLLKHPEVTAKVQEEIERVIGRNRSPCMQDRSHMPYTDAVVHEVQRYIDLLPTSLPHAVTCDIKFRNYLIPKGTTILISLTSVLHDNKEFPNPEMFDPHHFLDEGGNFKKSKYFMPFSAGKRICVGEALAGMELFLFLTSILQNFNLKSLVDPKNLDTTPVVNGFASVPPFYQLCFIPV", "experiment": "Cytochrome P450 inhibition", "format": "in vitro ADME", "details": "substrate diclofenac; any pre-incubation condition", "outline": "as §1"}, "CYP3A4": {"target": "CYP3A4 (Homo sapiens, UniProt P08684)", "sequence (P08684 whole entry)": "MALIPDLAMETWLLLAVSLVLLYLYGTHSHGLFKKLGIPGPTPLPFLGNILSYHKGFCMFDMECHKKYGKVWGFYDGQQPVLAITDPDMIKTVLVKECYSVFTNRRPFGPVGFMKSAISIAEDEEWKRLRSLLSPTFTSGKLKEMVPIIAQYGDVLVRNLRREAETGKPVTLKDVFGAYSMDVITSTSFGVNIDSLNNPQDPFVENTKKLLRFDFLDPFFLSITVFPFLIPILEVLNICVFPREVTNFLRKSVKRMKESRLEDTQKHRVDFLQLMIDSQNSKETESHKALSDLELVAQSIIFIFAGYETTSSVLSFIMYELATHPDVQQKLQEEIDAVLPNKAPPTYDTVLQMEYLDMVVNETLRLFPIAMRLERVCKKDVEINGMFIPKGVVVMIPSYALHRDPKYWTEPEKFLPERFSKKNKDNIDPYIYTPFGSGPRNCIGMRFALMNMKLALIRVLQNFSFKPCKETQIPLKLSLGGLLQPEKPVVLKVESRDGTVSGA", "experiment": "Cytochrome P450 inhibition", "format": "in vitro ADME", "outline": "as §1"}, "[2]": {"details": "cited from earlier work", "remark": "listed apart in the source"}, "[3]": {"details": "cited from earlier work", "remark": "listed apart in the source"}, "[4]": {"experiment": "Clinical pharmacokinetics of treosulfan in plasma and urine", "format": "in vivo, human", "details": "for AUC / half-life: human, plasma, intravenous; for AUC: 14 g/m^2, AUC; for half-life: 14 g/m^2, apparent half‐life, median"}, "CYP2D6": {"target": "CYP2D6 (Homo sapiens, UniProt P10635)", "sequence (P10635 whole entry)": "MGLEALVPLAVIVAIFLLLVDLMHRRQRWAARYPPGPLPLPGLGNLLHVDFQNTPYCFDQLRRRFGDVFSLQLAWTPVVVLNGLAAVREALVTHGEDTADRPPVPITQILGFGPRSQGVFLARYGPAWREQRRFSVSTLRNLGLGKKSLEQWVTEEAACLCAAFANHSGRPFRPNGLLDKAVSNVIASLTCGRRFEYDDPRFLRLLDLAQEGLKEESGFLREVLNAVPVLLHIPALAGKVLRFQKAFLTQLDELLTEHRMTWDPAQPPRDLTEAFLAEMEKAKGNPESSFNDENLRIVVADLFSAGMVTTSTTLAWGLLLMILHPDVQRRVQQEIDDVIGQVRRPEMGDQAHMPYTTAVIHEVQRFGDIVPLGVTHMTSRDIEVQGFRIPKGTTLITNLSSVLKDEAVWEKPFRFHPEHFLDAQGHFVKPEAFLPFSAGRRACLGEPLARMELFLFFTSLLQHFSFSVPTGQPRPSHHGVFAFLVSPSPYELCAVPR", "experiment": "Cytochrome P450 inhibition", "format": "in vitro ADME", "details": "substrate dextromethorphan; any pre-incubation condition", "outline": "as §1"}, "CYP2C19": {"target": "CYP2C19 (Homo sapiens, UniProt P33261)", "sequence (P33261 whole entry)": "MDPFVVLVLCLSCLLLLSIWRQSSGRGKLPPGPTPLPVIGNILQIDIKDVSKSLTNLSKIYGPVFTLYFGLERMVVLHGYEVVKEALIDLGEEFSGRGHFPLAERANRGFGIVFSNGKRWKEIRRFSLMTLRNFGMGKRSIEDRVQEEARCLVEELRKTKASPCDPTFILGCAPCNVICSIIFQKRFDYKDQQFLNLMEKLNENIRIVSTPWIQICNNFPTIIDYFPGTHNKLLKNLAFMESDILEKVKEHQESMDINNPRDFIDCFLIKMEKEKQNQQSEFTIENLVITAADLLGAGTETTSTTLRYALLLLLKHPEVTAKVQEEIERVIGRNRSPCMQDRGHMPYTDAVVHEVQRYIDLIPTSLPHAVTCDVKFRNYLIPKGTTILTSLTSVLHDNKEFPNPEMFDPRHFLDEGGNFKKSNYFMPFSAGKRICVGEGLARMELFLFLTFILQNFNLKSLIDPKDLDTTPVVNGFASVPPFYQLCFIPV", "experiment": "Cytochrome P450 inhibition", "format": "in vitro ADME", "outline": "as §1"}, "CYP2C8": {"target": "T3, CYP2C8 (Homo sapiens, UniProt P10632)", "T3 sequence (P10632 1-490)": "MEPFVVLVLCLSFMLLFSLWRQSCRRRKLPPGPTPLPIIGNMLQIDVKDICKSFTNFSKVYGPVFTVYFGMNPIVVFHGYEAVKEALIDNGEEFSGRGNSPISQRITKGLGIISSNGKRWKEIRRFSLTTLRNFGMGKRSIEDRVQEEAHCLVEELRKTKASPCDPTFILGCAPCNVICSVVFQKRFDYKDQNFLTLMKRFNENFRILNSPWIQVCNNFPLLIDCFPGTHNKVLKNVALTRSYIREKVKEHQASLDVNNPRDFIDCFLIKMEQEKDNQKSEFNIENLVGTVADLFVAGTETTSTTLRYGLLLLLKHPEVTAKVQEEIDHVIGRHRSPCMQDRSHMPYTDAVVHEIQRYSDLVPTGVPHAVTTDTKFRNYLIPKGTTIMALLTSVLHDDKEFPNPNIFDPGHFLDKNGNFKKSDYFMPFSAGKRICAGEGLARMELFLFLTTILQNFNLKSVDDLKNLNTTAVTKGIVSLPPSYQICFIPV", "experiment": "Cytochrome P450 inhibition", "format": "in vitro ADME", "details": "substrate paclitaxel; any pre-incubation condition", "outline": "as §1"}},
  "data": [
    {"smiles": "CS(=O)(=O)OC[C@H](O)[C@@H](O)COS(C)(=O)=O", "note": "[treosulfan, L‐threitol‐1,4‐bis‐methanesulfonate]", "values": [
      {"measurement": "Ki", "setting": "P-gp", "value": 1770, "unit": "µM"},
      {"measurement": "IC50", "setting": "P-gp; human, in vitro cell test system (cell line not given), probe loperamide", "value": "> 1000", "unit": "µM"},
      {"measurement": "inhibition of CYP1A2", "setting": "CYP1A2", "value": "did not inhibit"},
      {"measurement": "Log P O:W", "setting": "[1]", "value": "−1.58"},
      {"measurement": "inhibition of CYP2B6", "setting": "CYP2B6", "value": "did not inhibit"},
      {"measurement": "inhibition of CYP2C9", "setting": "CYP2C9", "value": "did not inhibit"},
      {"measurement": "IC50", "setting": "CYP3A4", "value": 1870, "unit": "µM"},
      {"measurement": "Ki", "setting": "CYP3A4", "value": 1210, "unit": "µM"},
      {"measurement": "inhibition of CYP3A4 using testosterone as the substrate", "setting": "CYP3A4; 40 to 10 000 μM treosulfan, any pre-incubation condition", "value": "did not inhibit"},
      {"measurement": "GFR fraction, literature", "setting": "[2]", "value": "Estimated (literature[20]: 0.41 ± 0.22)"},
      {"measurement": "B:P (blood‐plasma ratio)", "setting": "[3]", "value": 0.88},
      {"measurement": "AUC", "setting": "[4]; day −4, patients", "value": 1450, "unit": "µg·h/mL"},
      {"measurement": "AUC", "setting": "[4]; day −6, patients", "value": 1420, "unit": "µg·h/mL"},
      {"measurement": "half-life", "setting": "[4]; day −4, patients", "value": 1.93, "unit": "h"},
      {"measurement": "half-life", "setting": "[4]; day −6, patients", "value": 1.86, "unit": "h"},
      {"measurement": "administered dose excreted in urine", "setting": "[4]; patients", "value": "About 40%"},
      {"measurement": "rate at which dose was excreted in urine", "setting": "[4]; patients, CV% = 31.98%", "value": 130.38, "unit": "mL/min"},
      {"measurement": "inhibition of CYP2D6", "setting": "CYP2D6", "value": "did not inhibit"},
      {"measurement": "IC50", "setting": "CYP2C19", "value": 972, "unit": "µM"},
      {"measurement": "Ki", "setting": "CYP2C19", "value": 778, "unit": "µM"},
      {"measurement": "inhibition of CYP2C8", "setting": "CYP2C8", "value": "did not inhibit"}
    ]}
  ]
}
